Assay results taken from ChEMBL document CHEMBL3804829, “Two New Faces of Amifostine: Protector from DNA Damage in Normal Cells and Inhibitor of DNA Repair in Cancer Cells” (J Med Chem, 2016).
The source made the active and inactive calls.

Tests used:
NHDF [1] = experiment: Induction of DNA DSB repair in gamma irradiated human NHDF at 4 mM preincubated for 15 mins followed by gamma irradiation measured after 60 to 120 mins by neutral comet assay; assay type: functional, cell-based
MCF7 [2] = experiment: Reduction of DNA DSB repair in gamma irradiated human MCF7 cells at 4 mM preincubated for 15 mins followed by gamma irradiation measured after 60 to 120 mins by neutral comet assay; assay type: functional, cell-based
[3] = Prodrug conversion in human MCF7 cell supernatants assessed as ALP-mediated WR-1065 formation at 4 mM after 20 to 75 mins by LC-MS/MS analysis; assay type: ADME, cell-based; details: mcf7, 4000 µM
[4] = Prodrug conversion in human NHDF cells assessed as ALP-mediated WR-1065 formation at 4 mM after 20 to 75 mins by LC-MS/MS analysis; assay type: ADME, cell-based; details: 4000 µM
[5] = Prodrug conversion in human MCF7 cells assessed as ALP-mediated WR-1065 formation at 4 mM after 20 to 75 mins by LC-MS/MS analysis; assay type: ADME, cell-based; details: mcf7, 4000 µM
MCF7 [6] = experiment: Induction of DNA damage in gamma irradiated human MCF7 cells assessed as increase in median number of […]/53BP1 foci per nucleus at 4 mM preincubated for 15 mins followed by gamma irradiation measured after 60 to 120 mins by confocal fluorescence microscopic analysis; assay type: functional, cell-based
Method in brief: (§1)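 NHDF fibroblasts or MCF7 cells, with or without 4 mM amifostine added 15 min before 1 Gy γ-irradiation. Sampled at 5, 60 and 120 min post-irradiation and fixed in paraformaldehyde to keep nuclei 3D-intact. γH2AX and 53BP1 were immunodetected and imaged by high-resolution confocal microscopy. A DSB was scored only as a γH2AX focus colocalizing with 53BP1 above a minimum size set for each time point. Read-out: median foci per nucleus.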

NHDF [7] = experiment: Induction of DNA DSB repair in gamma irradiated human NHDF assessed as median number of […]/53BP1 foci per nucleus preincubated for 15 mins followed by gamma irradiation measured after 120 mins by confocal fluorescence microscopic analysis relative to control; assay type: functional, cell-based; method in brief: as §1
[8] = Ratio of prodrug conversion in human NHDF assessed as ALP-mediated WR-1065 formation at 20 mins to prodrug conversion in human MCF7 cells assessed as ALP-mediated WR-1065 formation at 20 mins; assay type: ADME, cell-based; details: mcf7, 20 min
[9] = Ratio of prodrug conversion in human NHDF supernatants assessed as ALP-mediated WR-1065 formation at 20 mins to prodrug conversion in human MCF7 cell supernatants assessed as ALP-mediated WR-1065 formation at 20 mins; assay type: ADME, cell-based; details: mcf7, 20 min
[10] = Ratio of prodrug conversion in human NHDF assessed as ALP-mediated WR-1065 formation at 75 mins to prodrug conversion in human MCF7 cells assessed as ALP-mediated WR-1065 formation at 75 mins; assay type: ADME, cell-based; details: mcf7, 1.25 h
[11] = Ratio of prodrug conversion in human NHDF supernatants assessed as ALP-mediated WR-1065 formation at 75 mins to prodrug conversion in human MCF7 cell supernatants assessed as ALP-mediated WR-1065 formation at 75 mins; assay type: ADME, cell-based; details: mcf7, 1.25 h
NHDF [12] = experiment: Protection against DNA damage in gamma irradiated human NHDF assessed as decrease in median number of gammaH2AX/53BP1 foci per nucleus at 4 mM preincubated for 15 mins followed by gamma irradiation measured after 5 mins by confocal fluorescence microscopic analysis relative to control; assay type: functional; parameters: scale not given: the % may be the effect or the level left; method in brief: as §1
NHDF [13] = experiment: Protection against DNA damage in gamma irradiated human NHDF assessed as decrease in median number of gammaH2AX/53BP1 foci per nucleus at 4 mM preincubated for 15 mins followed by gamma irradiation measured after 60 mins by confocal fluorescence microscopic analysis relative to control; assay type: functional; parameters: scale not given: the % may be the effect or the level left; method in brief: as §1
NHDF [14] = experiment: Induction of DNA DSB repair in gamma irradiated human NHDF assessed as decrease in median number of […]/53BP1 foci per nucleus at 4 mM preincubated for 15 mins followed by gamma irradiation measured after 60 mins by confocal fluorescence microscopic analysis relative to 5 mins postirradiation; assay type: functional; parameters: scale not given: the % may be the effect or the level left
Method in brief: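 NHDF fibroblasts, with or without 4 mM amifostine 15 min before 1 Gy γ-rays, fixed in paraformaldehyde (3D-preserved). γH2AX foci colocalizing with 53BP1 and above a size threshold set per time point were counted by high-resolution confocal microscopy. Repair efficiency was taken as the median DSBs per nucleus at 5 min minus that at 60 min post-irradiation.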

MCF7 [15] = experiment: Reduction of DNA DSB repair in gamma irradiated human MCF7 cells assessed as median number of […]/53BP1 foci per nucleus at 4 mM preincubated for 15 mins followed by gamma irradiation measured after 60 mins by confocal fluorescence microscopic analysis relative to control; assay type: functional; parameters: scale not given: the % may be the effect or the level left; method in brief: as §1
NHDF [16] = experiment: Protection against DNA damage in gamma irradiated human NHDF assessed as decrease in double strand breakage of DNA at 4 mM preincubated for 15 mins followed by gamma irradiation measured after 5 mins by neutral comet assay; assay type: functional, cell-based
MCF7 [17] = experiment: Induction of DNA damage in gamma irradiated human MCF7 cells assessed as median number of […]/53BP1 foci per nucleus at 4 mM preincubated for 15 mins followed by gamma irradiation measured after 60 mins by confocal fluorescence microscopic analysis relative to control
NHDF [18] = experiment: Induction of DNA DSB repair in gamma irradiated human NHDF assessed as median number of […]/53BP1 foci per nucleus at 4 mM preincubated for 15 mins followed by gamma irradiation measured after 60 mins by confocal fluorescence microscopic analysis relative to control; assay type: functional
Method in brief: (§2)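 Cells received 4 mM drug 15 min before 1 Gy γ-irradiation and were sampled at 5, 60 and 120 min post-irradiation. They were fixed in paraformaldehyde to keep nuclei in 3D and immunostained for γH2AX and 53BP1. Imaging used high-resolution confocal microscopy. A DSB was scored only where a γH2AX focus colocalized with 53BP1 and met a minimum size set separately for each time point. The read-out was median foci per nucleus against untreated irradiated cells.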

NHDF [19] = experiment: Drug uptake in human NHDF at 4 mM after 20 to 75 mins by LC-MS/MS analysis; assay type: ADME, cell-based; details: 4000 µM
MCF7 [20] = experiment: Drug uptake in human MCF7 cells at 4 mM after 20 to 75 mins by LC-MS/MS analysis; assay type: ADME, cell-based; details: mcf7, 4000 µM
MCF7 [21] = experiment: Decrease in median number of […]/53BP1 foci per nucleus in gamma irradiated human MCF7 cells at 4 mM preincubated for 15 mins followed by gamma irradiation measured after 5 mins by confocal fluorescence microscopic analysis relative to control; assay type: functional; parameters: scale not given: the % may be the effect or the level left; method in brief: as §2
MCF7 [22] = experiment: Decrease in median number of […]/53BP1 foci per nucleus in gamma irradiated human MCF7 cells at 4 mM preincubated for 15 mins followed by gamma irradiation measured after 60 mins by confocal fluorescence microscopic analysis relative to control; assay type: functional; parameters: scale not given: the % may be the effect or the level left; method in brief: as §2
MCF7 [23] = experiment: Induction of DNA damage in gamma irradiated human MCF7 cells assessed as increase in double strand breakage of DNA at 4 mM preincubated for 15 mins followed by gamma irradiation measured after 5 mins by neutral comet assay; assay type: functional, cell-based

In the case of `NCCCNCCSP(=O)(O)O` [AMIFOSTINE], the Activity (NHDF [1]) is reported as “Active”, the Activity (MCF7 [2]) is reported as “Active” and the Drug metabolism [3] is reported as “metabolite_detected”. The Drug metabolism [4] was “metabolite_detected”, the Drug metabolism [5] was “metabolite_detected” and the Activity (MCF7 [6]) was “Active”. For the same molecule, the Activity (NHDF [7]) was “Active”, the Ratio [8] was 2.56 and the Ratio [9] was 1.62. The Ratio [10] was 1.47, the Ratio [11] was 2.17 and the Activity (NHDF [12]) was 75.8%. It also gave an Activity (NHDF [13]) of 61.9%, an Activity (NHDF [14]) of 10% and an Activity (MCF7 [15]) of 20.7%. The Activity (NHDF [16]) was “Active” and the Activity (MCF7 [17]) was 137.5%.

With `NCCCNCCS` [WR-1065] the Activity (NHDF [1]) was “Active”, the Activity (MCF7 [2]) was “Active” and the Activity (NHDF [18]) was 17.7%. It also gave a Drug uptake (NHDF [19]) of over 90%, a Drug uptake (MCF7 [20]) of over 90% and an Activity (NHDF [12]) of 65.2%. The Activity (NHDF [13]) was 50%, the Activity (MCF7 [21]) was 75% and the Activity (MCF7 [22]) was 82.9%. For the same molecule, the Activity (NHDF [16]) was “Active” and the Activity (MCF7 [23]) was “inactive”.
